From ChEMBL document CHEMBL1255535, “7-O-Arylmethylgalangin as a novel scaffold for anti-HCV agents” (Bioorg Med Chem Lett, 2010)

Legend:
[1] = system: Hepatitis C virus; experiment: Antiviral activity against HCV assessed as inhibition of viral replication by luciferase assay; assay type: functional, organism-based, Hepacivirus hominis
In short: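 Huh-5-2 replicon cells (5 × 10³/well) seeded in complete DMEM with G418, 24 h at 37 °C (5% CO2), then medium refreshed with G418 and compounds added from DMSO stock; 4 days at 37 °C; luciferase activity read by Steady-Glo. EC50 = concentration inhibiting HCV RNA replication by 50%, averaged from triplicate determinations; IFN-α as positive control.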

[2] = Cytotoxicity against human Huh5-2 cells after 3 days by WST-1 assay; assay type: cell-based, Huh-5-2
In short: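 Huh-5-2 cells seeded at 5 × 10³/well in complete DMEM with G418; serial compound dilutions in DMEM without G418 added 24 h later; cells proliferated 3 days at 37 °C; cell number by WST-1. CC50 = concentration reducing cell proliferation by 50%.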

[3] = Selectivity index, ratio of CC50 for human Huh5-2 cells to EC50 for HCV; parameters: species or system Huh-5-2
In short: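 Selectivity index computed as CC50 (Huh-5-2 proliferation, WST-1, 3 days) divided by EC50 (replicon luciferase, 4 days), both from the same Huh-5-2 cell line.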

| Compound | EC50 [1] [µM] | CC50 at 72 h [2] [µM] | Selectivity Index [3] |
| --- | --- | --- | --- |
| N#Cc1cccc(COc2cc(O)c3c(=O)c(O)c(-c4ccccc4)oc3c2)c1 | 3 | 72 | 24 |
| O=c1c(O)c(-c2ccccc2)oc2cc(OCc3cccc([N+](=O)[O-])c3)cc(O)c12 | 2 | 76 | 38 |
| N#Cc1ccc(COc2cc(O)c3c(=O)c(O)c(-c4ccccc4)oc3c2)cc1 | 19 | 94 | 4.9 |
| O=c1c(O)c(-c2ccccc2)oc2cc(OCc3ccc([N+](=O)[O-])cc3)cc(O)c12 | 10 | 93 | 9.3 |
| COc1ccc(COc2cc(O)c3c(=O)c(O)c(-c4ccccc4)oc3c2)cc1 | 38 | > 100 |  |
| N#Cc1ccc(-c2oc3cc(OCc4ccc(Cl)cc4)cc(O)c3c(=O)c2O)cc1 | 0.9 | 67 | 74.4 |
| O=c1c(O)c(-c2ccc(C(F)(F)F)cc2)oc2cc(OCc3ccc(Cl)cc3)cc(O)c12 | 3 | 73 | 24.3 |
| COc1ccc(-c2oc3cc(OCc4ccc(Cl)cc4)cc(O)c3c(=O)c2O)cc1 | 6 | 64 | 10.7 |
| O=C(O)/C(O)=C/C(=O)c1cccc(NCc2ccc(Cl)cc2)c1 | 0.82 |  |  |

The next lines start with results.

| EC50 [1] [µM] | Compound | CC50 at 72 h [2] [µM] | Selectivity Index [3] |
| --- | --- | --- | --- |
| 53 | COc1ccccc1COc1cc(O)c2c(=O)c(O)c(-c3ccccc3)oc2c1 | > 100 |  |
| 30 | O=c1c(O)c(-c2ccccc2)oc2cc(OCc3ccccc3Cl)cc(O)c12 | > 100 |  |
| 10 | O=c1c(O)c(-c2ccccc2)oc2cc(OCc3ccccc3Br)cc(O)c12 | > 100 |  |
| 39 | N#Cc1ccccc1COc1cc(O)c2c(=O)c(O)c(-c3ccccc3)oc2c1 | 22 | 0.6 |
| 25 | O=c1c(O)c(-c2ccccc2)oc2cc(OCc3ccccc3[N+](=O)[O-])cc(O)c12 | 32 | 1.3 |
| 7 | Cc1ccccc1COc1cc(O)c2c(=O)c(O)c(-c3ccccc3)oc2c1 | 17 | 2.4 |
| 22 | O=c1c(O)c(-c2ccccc2)oc2cc(OCc3cccc(Cl)c3)cc(O)c12 | > 100 |  |
| 37 | O=c1c(O)c(-c2ccccc2)oc2cc(OCc3cccc(Br)c3)cc(O)c12 | > 100 |  |
| 27 | Cc1cccc(COc2cc(O)c3c(=O)c(O)c(-c4ccccc4)oc3c2)c1 | 35 | 1.3 |
| 15 | COc1cccc(COc2cc(O)c3c(=O)c(O)c(-c4ccccc4)oc3c2)c1 | > 100 |  |
| 8 | O=c1c(O)c(-c2ccccc2)oc2cc(OCc3ccc(Cl)cc3)cc(O)c12 | > 100 |  |
| 6 | O=c1c(O)c(-c2ccccc2)oc2cc(OCc3ccc(Br)cc3)cc(O)c12 | > 100 |  |
| 6 | Cc1ccc(COc2cc(O)c3c(=O)c(O)c(-c4ccccc4)oc3c2)cc1 | 88 | 14.7 |
